Results as given in ChEMBL document CHEMBL1153955, “Indolylarylsulfones bearing natural and unnatural amino acids. Discovery of potent inhibitors of HIV-1 non-nucleoside wild type and resistant mutant strains reverse transcriptase and coxsackie B4 virus” (J Med Chem, 2009).

Legend:
[1] = system: Human respirovirus 3; experiment: Antiviral activity against Parainfluenza virus type 3 in african green monkey Vero cells assessed as protection against virus-induced cytopathicity; assay type: functional, organism-based; details: Human respirovirus 3, Vero
How it was run: (§1)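 Confluent cell monolayers inoculated with 100 CCID₅₀ virus. After 1-2 h adsorption, residual virus removed and cultures incubated with varying compound concentrations. Cytopathicity scored once it reached completion in untreated infected controls. EC₅₀ = dose reducing virus-induced cytopathogenicity by 50%.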

[2] = system: Mammalian orthoreovirus 1; experiment: Antiviral activity against Reovirus 1 in african green monkey Vero cells assessed as protection against virus-induced cytopathicity; assay type: functional, organism-based; details: Mammalian orthoreovirus 1, Vero; how it was run: as §1
[3] = system: Coxsackievirus B4; experiment: Antiviral activity against Coxsackievirus B4 in human HeLa cells assessed as protection against virus-induced cytopathicity; assay type: functional, organism-based; details: Enterovirus B; how it was run: as §1
[4] = system: Influenza A virus; experiment: Antiviral activity against influenza H1N1 virus in MDCK cells assessed as reduction of virus-induced cytopathicity by MTS method; assay type: functional, organism-based; details: Influenza A virus, H1N1, MDCK
[5] = system: Influenza A virus; experiment: Antiviral activity against influenza H1N1 virus in MDCK cells assessed as reduction of virus-induced cytopathicity by visual cytopathic effect scoring method; assay type: functional, organism-based
[6] = system: Influenza A virus H3N2; experiment: Antiviral activity against influenza H3N2 virus in MDCK cells assessed as reduction of virus-induced cytopathicity by visual cytopathic effect scoring method; assay type: functional, organism-based
[7] = system: Coxsackievirus B4; experiment: Antiviral activity against Coxsackievirus B4 in african green monkey Vero cells assessed as protection against virus-induced cytopathicity; assay type: functional, organism-based; details: Enterovirus B; how it was run: as §1
[8] = system: Influenza B virus; experiment: Antiviral activity against influenza B virus in MDCK cells assessed as reduction of virus-induced cytopathicity by MTS method; assay type: functional, organism-based
[9] = Cytotoxicity against feline CRFK cells by MTS assay; assay type: cell-based, Felis catus; details: cat
[10] = system: Sindbis virus; experiment: Antiviral activity against Sindbis virus in african green monkey Vero cells assessed as protection against virus-induced cytopathicity; assay type: functional, organism-based; how it was run: as §1
[11] = system: Human alphaherpesvirus 1; experiment: Antiviral activity against HSV1 KOS in human HEL cells assessed as protection against virus-induced cytopathicity; assay type: functional, organism-based; details: Human alphaherpesvirus 1, KOS
[12] = system: Feline coronavirus; experiment: Antiviral activity against Feline coronavirus in feline […] cells assessed as inhibition of virus-induced cytopathicity; assay type: functional, organism-based; details: Alphacoronavirus 1
[13] = system: Human immunodeficiency virus 2; experiment: Antiviral activity against HIV2 ROD in human CEM cells assessed as protection against virus-induced cytopathicity after 4 days; assay type: functional, organism-based; details: Human immunodeficiency virus 2, ROD, CCRF-CEM, 96 h
How it was run: (§2)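 CEM cells (~3 × 10⁵ cells/mL) infected with ~100 CCID₅₀ per mL of HIV-1 (IIIB) or HIV-2 (ROD), then seeded into wells containing compound dilutions. After 4 days at 37 °C, syncytium (giant cell) formation was examined microscopically. EC₅₀ = concentration protecting CEM cells from HIV cytopathicity by 50%.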

[14] = system: Influenza A virus H3N2; experiment: Antiviral activity against influenza H3N2 virus in MDCK cells assessed as reduction of virus-induced cytopathicity by MTS method; assay type: functional, organism-based
[15] = system: Influenza B virus; experiment: Antiviral activity against influenza B virus in MDCK cells assessed as reduction of virus-induced cytopathicity by visual cytopathic effect scoring method; assay type: functional, organism-based
[16] = system: Vaccinia virus; experiment: Antiviral activity against Vaccinia virus Lederle in human HEL cells assessed as protection against virus-induced cytopathicity; assay type: functional, organism-based; details: Orthopoxvirus vaccinia
[17] = system: Human immunodeficiency virus 1; experiment: Antiviral activity against HIV1 3B in human CEM cells assessed as protection against virus-induced cytopathicity after 4 days; assay type: functional, organism-based; details: Human immunodeficiency virus 1, 3B, CCRF-CEM, 96 h; how it was run: as §2
[18] = system: Punta Toro virus; experiment: Antiviral activity against Punta Toro virus in african green monkey Vero cells assessed as protection against virus-induced cytopathicity; assay type: functional, organism-based; how it was run: as §1
[19] = system: Human alphaherpesvirus 2; experiment: Antiviral activity against HSV2 G in human HEL cells assessed as protection against virus-induced cytopathicity; assay type: functional, organism-based; details: Human alphaherpesvirus 2, strain G; how it was run: as §1
[20] = system: Felid alphaherpesvirus 1; experiment: Antiviral activity against Feline herpesvirus in feline […] cells assessed as inhibition of virus-induced cytopathicity; assay type: functional, organism-based
[21] = system: Vesicular stomatitis virus; experiment: Antiviral activity against VSV in human HEL cells assessed as protection against virus-induced cytopathicity; assay type: functional, organism-based
[22] = system: L1210; experiment: Antiproliferative activity against mouse L1210 cells after 2 days; assay type: cell-based; details: L1210, 48 h
How it was run: (§3)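 Cells seeded at 5 × 10⁴ to 7.5 × 10⁴ cells/200 µL with or without serial compound dilutions; incubated at 37 °C for 2 days (L1210) or 3 days (Molt4/C8, CEM). Cell numbers counted with a Coulter counter. CC₅₀ = concentration reducing proliferation by 50% versus untreated controls, read from plots of cell number (% of control) against concentration. Means of at least two independent experiments.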

[23] = system: Respiratory syncytial virus; experiment: Antiviral activity against RSV Long in human HeLa cells assessed as protection against virus-induced cytopathicity; assay type: functional, organism-based; how it was run: as §1
[24] = system: CCRF-CEM; experiment: Antiproliferative activity against human CEM cells after 3 days; assay type: cell-based; details: 72 h; how it was run: as §3
[25] = biological target: Human immunodeficiency virus type 1 reverse transcriptase (Human immunodeficiency virus 1, UniProt Q72547, L100I); experiment: Inhibition of HIV1 reverse transcriptase p66/p51 L100I mutant; details: read-out: IC50
How it was run: (§4)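 Substrate was 0.5 µg poly(rA)/oligo(dT) 10:1 (0.3 µM 3′-OH ends) with 10 µM [³H]dTTP, at 37 °C. Acid-precipitable radioactivity was counted on GF/C filters after TCA washes.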

[26] = Antiproliferative activity against human Molt4/C8 cells after 3 days; assay type: cell-based; details: MOLT-4, 72 h; how it was run: as §3
[27] = system: Human alphaherpesvirus 1; experiment: Antiviral activity against thymidine kinase deficient and acyclovir resistant HSV1 KOS in human HEL cells assessed as protection against virus-induced cytopathicity; assay type: functional, organism-based; details: Human alphaherpesvirus 1, KOS
[28] = biological target: Human immunodeficiency virus type 1 reverse transcriptase (Human immunodeficiency virus 1, UniProt Q72547, Y181I); experiment: Inhibition of HIV1 reverse transcriptase p66/p51 Y181I mutant; details: read-out: IC50; how it was run: as §4
[29] = Cytotoxicity against african green monkey Vero cells assessed as drug level causing microscopically detectable alteration of normal cell morphology after 3 days; assay type: cell-based; details: chlorocebus sabaeus
How it was run: (§5)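 Serial compound dilutions added to confluent HeLa or Vero monolayers. MCC = minimum concentration causing microscopically detectable alteration of cell morphology after 3 days of incubation.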

[30] = biological target: Human immunodeficiency virus type 1 reverse transcriptase (Human immunodeficiency virus 1, UniProt Q72547, K103N); experiment: Inhibition of HIV1 reverse transcriptase p66/p51 K103N mutant; details: read-out: IC50; how it was run: as §4
[31] = Cytotoxicity against human HEL cells assessed as drug level causing microscopically detectable alteration of normal cell morphology after 3 days; assay type: cell-based
[32] = Cytotoxicity against human HeLa cells assessed as drug level causing microscopically detectable alteration of normal cell morphology after 3 days; assay type: cell-based; how it was run: as §5
[33] = Cytotoxicity against MDCK cells assessed as drug level causing microscopically detectable alteration of normal cell morphology; assay type: cell-based, Canis lupus familiaris; details: dog
[34] = Cytotoxicity against MDCK cells by MTS assay; assay type: cell-based, Canis lupus familiaris; details: dog
[35] = biological target: Human immunodeficiency virus type 1 reverse transcriptase (Human immunodeficiency virus 1, UniProt Q72547); experiment: Inhibition of HIV1 reverse transcriptase p66/p51; details: read-out: IC50
[36] = system: Vesicular stomatitis virus; experiment: Antiviral activity against VSV in human HeLa cells assessed as protection against virus-induced cytopathicity; assay type: functional, organism-based

Cc1cc(C)cc(S(=O)(=O)c2c(C(=O)NCC(N)=O)[nH]c3ccc(Cl)c(F)c23)c1
EC50 [1]: > 20 µM
EC50 [2]: > 20 µM
EC50 [3]: 9 µM
EC50 [4]: > 4 µM
EC50 [5]: > 4 µM
EC50 [6]: > 4 µM
EC50 [7]: > 20 µM
EC50 [8]: > 4 µM
CC50 [9]: 71 µM
EC50 [10]: > 20 µM
EC50 [11]: > 20 µM
EC50 [12]: > 20 µM
EC50 [13]: > 10 µM
EC50 [14]: > 4 µM
EC50 [15]: > 4 µM
EC50 [16]: > 20 µM
EC50 [17]: 0.0031 µM
EC50 [18]: > 20 µM
EC50 [19]: > 20 µM
EC50 [20]: > 20 µM
EC50 [21]: > 20 µM
IC50 [22]: 53 µM
EC50 [23]: 16 µM
IC50 [24]: 31 µM
IC50 [25]: 0.319 µM
IC50 [26]: 34 µM
EC50 [27]: > 20 µM
IC50 [28]: 2.46 µM
MCC at 72 h [29]: > 100 µM
IC50 [30]: 1.04 µM
MCC at 72 h [31]: 100 µM
MCC at 72 h [32]: 100 µM
MCC [33]: 20 µM
CC50 [34]: 7.6 µM
IC50 [35]: 0.025 µM
EC50 [36]: > 20 µM

Cc1cc(C)cc(S(=O)(=O)c2c(C(N)=O)[nH]c3ccc(Cl)cc23)c1
EC50 [1]: > 100 µM
EC50 [2]: > 100 µM
EC50 [3]: > 100 µM
EC50 [4]: > 100 µM
EC50 [5]: > 100 µM
EC50 [6]: > 100 µM
EC50 [7]: > 100 µM
EC50 [8]: > 100 µM
CC50 [9]: > 100 µM
EC50 [10]: > 100 µM
EC50 [11]: > 100 µM
EC50 [12]: > 100 µM
EC50 [13]: > 2 µM
EC50 [14]: > 100 µM
EC50 [15]: > 100 µM
EC50 [16]: > 100 µM
EC50 [17]: 0.0011 µM
EC50 [18]: > 100 µM
EC50 [19]: > 100 µM
EC50 [20]: > 100 µM
EC50 [21]: > 100 µM
IC50 [22]: ≥ 500 µM
EC50 [23]: > 100 µM
IC50 [24]: 301 µM
IC50 [25]: 0.06 µM
IC50 [26]: 20 µM
EC50 [27]: > 100 µM
IC50 [28]: 0.14 µM
MCC at 72 h [29]: > 100 µM
IC50 [30]: 0.003 µM
MCC at 72 h [31]: > 100 µM
MCC at 72 h [32]: > 100 µM
MCC [33]: > 100 µM
CC50 [34]: > 100 µM
IC50 [35]: 0.0003 µM
EC50 [36]: > 100 µM

Cc1cc(C)cc(S(=O)(=O)c2c(C(=O)NC(C)C(N)=O)[nH]c3ccc([N+](=O)[O-])cc23)c1 (stereo not drawn)
EC50 [1]: > 100 µM
EC50 [2]: > 100 µM
EC50 [3]: ≥ 20 µM
EC50 [4]: > 20 µM
EC50 [5]: > 20 µM
EC50 [6]: > 20 µM
EC50 [7]: > 100 µM
EC50 [8]: > 20 µM
CC50 [9]: 82.1 µM
EC50 [10]: > 100 µM
EC50 [11]: > 20 µM
EC50 [12]: > 20 µM
EC50 [13]: > 10 µM
EC50 [14]: > 20 µM
EC50 [15]: > 20 µM
EC50 [16]: > 20 µM
EC50 [17]: 0.0038 µM
EC50 [18]: > 100 µM
EC50 [19]: > 20 µM
EC50 [20]: > 20 µM
EC50 [21]: > 20 µM
IC50 [22]: 96 µM
EC50 [23]: > 100 µM
IC50 [24]: 66 µM
IC50 [25]: 0.209 µM
IC50 [26]: 44 µM
EC50 [27]: > 20 µM
IC50 [28]: 4.21 µM
MCC at 72 h [29]: > 100 µM
IC50 [30]: 0.362 µM
MCC at 72 h [31]: 100 µM
MCC at 72 h [32]: > 100 µM
MCC [33]: 100 µM
CC50 [34]: 95.9 µM
IC50 [35]: 0.022 µM
EC50 [36]: > 100 µM
